The source made the active and inactive calls. No cut-off for these calls is given here.
Tests used:
SH-SY5Y [1] = experiment: Cell cycle arrest in SHSY5Y cells by accumulation at G2 phase after 4 hrs; type: functional, Homo sapiens
SH-SY5Y [2] = experiment: Cytotoxicity against SHSY5Y cell line by MTT assay; type: functional, cell-based; settings: Homo sapiens
SH-SY5Y [3] = experiment: Cell cycle arrest in SHSY5Y cells by accumulation at G2 phase after 24 hrs; type: functional, Homo sapiens
SH-SY5Y [4] = experiment: Cell cycle arrest in SHSY5Y cells by accumulation at G1 phase after 24 hrs; type: functional, Homo sapiens
Tubulin (Homo sapiens) [5] = target: T1, Tubulin (Homo sapiens) (UniProt P68371+Q9H4B7+P0DPH7+P68366+Q13509+Q71U36+P04350+Q3ZCM7+P07437+P68363+Q9BQE3+Q6PEY2+Q13885+Q9BVA1+Q9BUF5); experiment: Inhibition of tubulin polymerization; type: protein-complex assay
Method in brief: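 Whole-cell (in vivo) tubulin polymerization assay in neuroblastoma cells. Cells are incubated overnight with a high inhibitor concentration. Proteins are then extracted in the presence of paclitaxel so that the tubulin polymerization state is frozen at extraction.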

SH-SY5Y [6] = experiment: Cell cycle arrest in SHSY5Y cells by accumulation at G1 phase after 8 hrs; type: functional, Homo sapiens
SH-SY5Y [7] = experiment: Cell cycle arrest in SHSY5Y cells by accumulation at S phase after 12 hrs; type: functional, Homo sapiens
SH-SY5Y [8] = experiment: Cell cycle arrest in SHSY5Y cells by accumulation at S phase after 24 hrs; type: functional, Homo sapiens
Tubulin (Homo sapiens) [9] = target: T1, Tubulin (Homo sapiens); experiment: Induction of tubulin depolymerization at 2.9 nM after 24 hrs; type: protein-complex assay
SH-SY5Y [10] = experiment: Cell cycle arrest in SHSY5Y cells by accumulation at G2 phase after 8 hrs; type: functional, Homo sapiens
SH-SY5Y [11] = experiment: Cell cycle arrest in SHSY5Y cells by accumulation at G2 phase after 12 hrs; type: functional, Homo sapiens
SH-SY5Y [12] = experiment: Cell cycle arrest in SHSY5Y cells by accumulation at S phase after 8 hrs; type: functional, Homo sapiens
SH-SY5Y [13] = experiment: Cell cycle arrest in SHSY5Y cells by accumulation at G1 phase after 4 hrs; type: functional, Homo sapiens
SH-SY5Y [14] = experiment: Cell cycle arrest in SHSY5Y cells by accumulation at G1 phase after 12 hrs; type: functional, Homo sapiens
SH-SY5Y [15] = experiment: Cell cycle arrest in SHSY5Y cells by accumulation at S phase after 4 hrs; type: functional, Homo sapiens
SH-SY5Y [16] = experiment: Cytotoxicity against SHSY5Y cell line upto 1 uM by MTT assay; type: functional, cell-based; settings: Homo sapiens
Tubulin (Homo sapiens) [17] = target: T1, Tubulin (Homo sapiens); experiment: Induction of tubulin depolymerization at 231 nM after 24 hrs; type: protein-complex assay
Tubulin (Homo sapiens) [18] = target: T1, Tubulin (Homo sapiens); experiment: Induction of tubulin depolymerization at 35.8 nM after 24 hrs; type: protein-complex assay

Row | Compound | Activity (Tubulin (Homo sapiens) [5]) | Activity (Tubulin (Homo sapiens) [9]) | Activity (Tubulin (Homo sapiens) [17]) | Activity (Tubulin (Homo sapiens) [18]) | Activity (SH-SY5Y [1]) [%] | IC50 (SH-SY5Y [2]) [nM] | Activity (SH-SY5Y [3]) [%] | Activity (SH-SY5Y [4]) [%] | Activity (SH-SY5Y [6]) [%] | Activity (SH-SY5Y [7]) [%] | Activity (SH-SY5Y [8]) [%] | Activity (SH-SY5Y [10]) [%] | Activity (SH-SY5Y [11]) [%] | Activity (SH-SY5Y [12]) [%] | Activity (SH-SY5Y [13]) [%] | Activity (SH-SY5Y [14]) [%] | Activity (SH-SY5Y [15]) [%] | Activity (SH-SY5Y [16])
1 | COc1ccc(-c2c(-c3cc(OC)c(OC)c(OC)c3)coc2C=O)cc1 | Active | – | Active | – | 62 | 231 | 25 | 77 | 93 | 79 | 29 | 23 | 82 | 84 | 32 | 42 | 54 | –
2 | COc1ccc(/C=C\c2cc(OC)c(OC)c(OC)c2)cc1O [COMBRETASTATIN A4] | Active | – | – | – | 82 | 1.6 | 92 | 25 | 66 | 83 | 83 | 55 | 52 | 79 | 69 | 64 | 49 | –
3 | COc1ccc(-c2c(-c3cc(OC)c(OC)c(OC)c3)coc2/C=N/NC(=O)CCCC(=O)O)cc1 | Active | – | – | – | – | 1670 | – | – | – | – | – | – | – | – | – | – | – | –
4 | COc1ccc(-c2cocc2-c2cc(OC)c(OC)c(OC)c2)cc1 | – | – | – | – | – | 39 | – | – | – | – | – | – | – | – | – | – | – | –
5 | COc1ccc(-c2coc(C=O)c2-c2cc(OC)c(OC)c(OC)c2)cc1 | Active | – | – | inactive | 41 | 35.8 | 81 | 58 | 74 | 39 | 78 | 25 | 55 | 46 | 53 | 50 | 54 | –

Second part, led by results:

Row | Activity (Tubulin (Homo sapiens) [5]) | Activity (Tubulin (Homo sapiens) [9]) | Activity (Tubulin (Homo sapiens) [17]) | Activity (Tubulin (Homo sapiens) [18]) | Compound | Activity (SH-SY5Y [1]) [%] | IC50 (SH-SY5Y [2]) [nM] | Activity (SH-SY5Y [3]) [%] | Activity (SH-SY5Y [4]) [%] | Activity (SH-SY5Y [6]) [%] | Activity (SH-SY5Y [7]) [%] | Activity (SH-SY5Y [8]) [%] | Activity (SH-SY5Y [10]) [%] | Activity (SH-SY5Y [11]) [%] | Activity (SH-SY5Y [12]) [%] | Activity (SH-SY5Y [13]) [%] | Activity (SH-SY5Y [14]) [%] | Activity (SH-SY5Y [15]) [%] | Activity (SH-SY5Y [16])
6 | Active | Active | – | – | COc1ccc(-c2cocc2-c2cc(OC)c(OC)c(OC)c2)cc1O | 33 | 2.9 | 45 | 70 | 87 | 43 | 85 | 55 | 38 | 58 | 33 | 47 | 53 | –
7 | Active | – | – | – | COc1cc(-c2cocc2-c2ccc3c(c2)OCO3)cc(OC)c1OC | – | – | – | – | – | – | – | – | – | – | – | – | – | inactive
8 | Active | – | – | – | COc1ccc(-c2cocc2-c2cc(OC)c(OC)c(OC)c2)cc1[N+](=O)[O-] | – | 245 | – | – | – | – | – | – | – | – | – | – | – | –
9 | Active | – | – | – | COc1ccc(-c2cocc2-c2cc(OC)c(OC)c(OC)c2)cc1N | – | 5.1 | – | – | – | – | – | – | – | – | – | – | – | –

Reference: ChEMBL document CHEMBL1146182, “Synthesis and cytotoxic evaluation of combretafurans, potential scaffolds for dual-action antitumoral agents” (J Med Chem, 2006)
